# Experimental data as given in ChEMBL document CHEMBL1143247, “Vesicular monoamine transporter substrate/inhibitor activity of MPTP/MPP+ derivatives: a structure-activity study” (J Med Chem, 2008).
# B1: Synaptic vesicular amine transporter (Bos taurus), Q27963 (protein)
# chain: MALSELALLRRLQESRHSRKLILFIVFLALLLDNMLLTVVVPIIPSYLYSIEHEKDALEIQTAKPGLTASAPGSFQNIFSYYDNSTMVTGNSTDHLQGALVHEATTQHMATNSSSASSDCPSEDKDLLNENVQVGLLFASKATVQLLTNPFIGLLTNRIGYPIPMFTGFCIMFISTVMFAFSRTYAFLLIARSLQGIGSSCSSVAGMGMLASVYTDDEERGNAMGIALGGLAMGVLVGPPFGSVLYEFVGKTAPFLVLAALVLLDGAIQLFVLQPSRVQPESQKGTPLTTLLRDPYILIAAGSICFANMGIAMLEPALPIWMMETMCSHKWQLGVAFLPASVSYLIGTNVFGILAHKMGRWLCALLGMIIVGMSILCIPLAKNIYGLIAPNFGVGFAIGMVDSSMMPIMGYLVDLRHVSVYGSVYAIADVAFCMGYAIGPSAGGAIAKAIGFPWLMTIIGIIDILFAPLCFFLRSPPAKEEKMAILMDHNCPIKTKMYTQNSSQSHPIGEDEESESD
# Legend:
# [1] = molecular target: Synaptic vesicular amine transporter (Bos taurus) (UniProt Q27963); test: Ratio of Km for dopamine uptake at VMAT in bovine chromaffin granule ghosts to Ki for VMAT in bovine chromaffin granule ghosts
# Outline: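 Ratio of Km for DA to Ki for the inhibitor. Both were determined on the same ghost preparation for each compound, to normalize day-to-day variation in DA Km between preparations. Ki comes from DA-uptake competition in resealed bovine chromaffin granule ghosts (5 mM Mg-ATP, pH 7.0, 30 °C, HPLC-EC read-out). Km for DA comes from initial uptake rates fitted to Michaelis–Menten.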
# [2] = molecular target: Synaptic vesicular amine transporter (Bos taurus, UniProt Q27963); test: Inhibition of dopamine uptake at VMAT in bovine chromaffin granule ghosts
# Outline: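 Resealed bovine chromaffin granule ghosts preincubated 10 min at 30 °C in 0.3 M sucrose, 10 mM HEPES, 5 mM Mg-ATP, 5 mM MgSO₄, 100 µg/mL catalase, pH 7.0. Inhibitor then added for 2 min before starting uptake with DA. Aliquots taken at 6 min intervals, pelleted, washed and extracted in 0.1 M HClO₄. Intragranular catecholamines measured by HPLC-EC. Ki obtained by fitting typically 4–5 inhibitor × 6 DA concentrations to a competitive model. Errors are fitting standard errors.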
# [3] = substrate: COc1ccc(-c2cc[n+](C)cc2)cc1; test: (§1) Activity of VMAT in bovine chromaffin granule ghosts assessed as drug uptake; conditions: Bos taurus
# Outline: (§2)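 Resealed bovine adrenal chromaffin granule ghosts, prepared fresh from frozen membrane stores, preincubated 10 min at 30 °C in 0.3 M sucrose, 10 mM HEPES, 5 mM Mg-ATP, 5 mM MgSO₄, 100 µg/mL catalase, pH 7.0. Test substrate added without DA. Aliquots taken at 6 min intervals, diluted into ice-cold sucrose/HEPES, pelleted, washed, extracted with 0.1 M HClO₄. Intragranular substrate measured by HPLC-UV. Km and Vmax come from Michaelis–Menten fits of initial rates at 12 substrate concentrations.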
# [4] = substrate: CN1CC=C(c2ccccc2)CC1; test: as §1; conditions: Bos taurus; outline: as §2
# [5] = substrate: C[n+]1ccc(-c2cccc(O)c2)cc1; test: as §1; conditions: Bos taurus; outline: as §2
# [6] = substrate: C[n+]1ccc(-c2ccc(O)cc2)cc1; test: as §1; conditions: Bos taurus; outline: as §2
# [7] = substrate: Cc1ccc(-c2cc[n+](C)cc2)cc1; test: as §1; conditions: Bos taurus; outline: as §2
# [8] = substrate: C[n+]1ccc(-c2ccccc2)cc1; test: as §1; conditions: Bos taurus; outline: as §2
Molecule,Dopamine Km / inhibitor Ki ratio [1],Ki [2],also measured
C[n+]1ccc(-c2cccc(Cl)c2)cc1,1.1,46.3 µM,–
CN1CC=C(c2cccc(Cl)c2)CC1,1.6,27.7 µM,–
Cc1ccc(-c2cc[n+](C)cc2)cc1,1,51.8 µM,–
COc1ccc2c3c([nH]c2c1)[C@H]1C[C@H]2[C@H](C[C@@H](O)[C@H](OC)[C@H]2C(=O)O)CN1CC3,–,10 µM,–
C=C(C[n+]1ccc(-c2ccccc2)cc1)c1ccc(-c2ccccc2)cc1,11.3,4.5 µM,–
C[n+]1ccc(-c2ccc(O)cc2)cc1,0.7,82 µM,–
Cc1ccccc1-c1cc[n+](C)cc1,0.3,95 µM,–
Cc1ccccc1C1=CCN(C)CC1,–,38.4 µM,–
CN1CC=C(c2ccc(O)cc2)CC1,0.3,134 µM,–
CN1CC=C(c2ccccc2N)CC1,0.1,193 µM,–
C=C(CN1CCC(c2ccccc2)CC1)c1ccccc1,1.8,16.4 µM,–
CN1CC=C(c2ccc(F)cc2)CC1,0.9,49.7 µM,–
C[N+]1=CC=C(c2ccccc2)CC1,0.7,53 µM,–
CN1CC=C(c2ccccc2)CC1,–,52.5 µM,–
C[n+]1ccc(-c2cccc(C(F)(F)F)c2)cc1,1.8,24.6 µM,–
C=C(C[n+]1ccc(-c2cccc(O)c2)cc1)c1ccc(I)cc1,55,0.4 µM,–
C[n+]1cccc(-c2cccc(O)c2)c1,1.2,36.6 µM,–
C[n+]1ccc(-c2ccc(C(F)(F)F)cc2)cc1,1.3,33.8 µM,–

Molecule,Dopamine Km / inhibitor Ki ratio [1],Ki [2],also measured
C[n+]1ccc(-c2ccc(Cl)cc2)cc1,5.8,7.6 µM,–
C=C(CN1CCN(c2ccccc2)CC1)c1ccccc1,24.1,1.4 µM,–
C=C(C[n+]1ccc(-c2ccc(OC)cc2)cc1)c1ccccc1,8.7,2.8 µM,–
COc1cc2c(cc1OC)C1CC(=O)C(CC(C)C)CN1CC2 (centres undefined) [TETRABENAZINE],–,0.004 µM,–
C=C(C[n+]1ccc(-c2ccc(O)cc2)cc1)c1ccc(Br)cc1,41.5,0.5 µM,–
C[n+]1cccc(-c2ccc(O)cc2)c1,0.1,338 µM,–
C[n+]1ccc(-c2cccc(O)c2)cc1,9.7,2.4 µM,–
C[n+]1ccc(-c2ccc(F)cc2)cc1,1,51.3 µM,–
COC(=O)[C@H]1[C@H]2C[C@@H]3c4[nH]c5cc(OC)ccc5c4CCN3C[C@H]2C[C@@H](OC(=O)c2cc(OC)c(OC)c(OC)c2)[C@@H]1OC [RESERPINE],–,0.001 µM,–
C=C(C[n+]1ccc(-c2ccccc2)nc1)c1ccccc1,2.7,13.4 µM,–
C=C(C[n+]1ccc(-c2ccccc2)cc1)c1ccccc1,0.9,38.4 µM,–
COc1ccc(-c2cc[n+](C)cc2)cc1,0.2,106 µM,–
C[n+]1ccc(-c2ccccc2)cc1,–,92 µM,–
C=C(C[n+]1ccc(C2CCCCC2)cc1)c1ccccc1,0.7,53 µM,–
Cc1c[n+](C)ccc1-c1ccc(O)cc1,0.8,65 µM,–
CN1CC=C(c2cccc(O)c2)CC1,1.7,25.8 µM,–
B1,–,–,Km [3]: 135 µM; Vmax [3]: 1.6 nmol/mg/min; Km [4]: 409 µM; Vmax [4]: 1.7 nmol/mg/min; Km [5]: 8.4 µM; Vmax [5]: 1.9 nmol/mg/min; Km [6]: 107 µM; Vmax [6]: 1.6 nmol/mg/min; Km [7]: 41.3 µM; Vmax [7]: 0.9 nmol/mg/min; Km [8]: 73 µM; Vmax [8]: 1.4 nmol/mg/min
